Test results as given in ChEMBL document CHEMBL1134906, “Arylpiperazine substituted heterocycles as selective alpha(1a) adrenergic antagonists” (Bioorg Med Chem Lett, 2002).

Columns and labels:
[1] = biological target: T1, Alpha-1D adrenergic receptor (Homo sapiens, UniProt P25100); assay: Displacement of [125I]HEAT from human Alpha-1D adrenergic receptor
T1 sequence (P25100 whole entry): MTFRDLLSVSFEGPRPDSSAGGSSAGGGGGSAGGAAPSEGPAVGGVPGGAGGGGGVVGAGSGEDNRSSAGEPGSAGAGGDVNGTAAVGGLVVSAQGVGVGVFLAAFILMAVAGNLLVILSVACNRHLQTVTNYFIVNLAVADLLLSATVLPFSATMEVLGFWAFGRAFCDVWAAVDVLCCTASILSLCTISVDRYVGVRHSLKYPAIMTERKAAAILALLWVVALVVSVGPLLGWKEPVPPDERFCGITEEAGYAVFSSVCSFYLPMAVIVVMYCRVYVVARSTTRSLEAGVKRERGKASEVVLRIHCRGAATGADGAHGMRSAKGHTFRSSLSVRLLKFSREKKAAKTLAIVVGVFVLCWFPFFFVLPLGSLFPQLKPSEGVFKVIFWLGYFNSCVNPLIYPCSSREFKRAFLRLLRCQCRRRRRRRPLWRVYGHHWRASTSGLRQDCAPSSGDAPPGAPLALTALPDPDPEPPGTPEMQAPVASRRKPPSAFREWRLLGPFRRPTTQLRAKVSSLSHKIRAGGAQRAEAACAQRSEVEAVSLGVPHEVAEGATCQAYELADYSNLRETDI
Method in brief: (§1)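 Radioligand competition binding against 125I-HEAT ((±)-β-([125I]-3-iodo-4-hydroxyphenyl)ethylaminomethyl-tetralone), with COS cells as the receptor source. Ki values are derived from displacement and reported as means of three experiments.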

[2] = biological target: T2, Alpha-1A adrenergic receptor (Homo sapiens, UniProt P35348); assay: Displacement of [125I]HEAT from human Alpha-1A adrenergic receptor; method in brief: as §1
T2 sequence (P35348 whole entry): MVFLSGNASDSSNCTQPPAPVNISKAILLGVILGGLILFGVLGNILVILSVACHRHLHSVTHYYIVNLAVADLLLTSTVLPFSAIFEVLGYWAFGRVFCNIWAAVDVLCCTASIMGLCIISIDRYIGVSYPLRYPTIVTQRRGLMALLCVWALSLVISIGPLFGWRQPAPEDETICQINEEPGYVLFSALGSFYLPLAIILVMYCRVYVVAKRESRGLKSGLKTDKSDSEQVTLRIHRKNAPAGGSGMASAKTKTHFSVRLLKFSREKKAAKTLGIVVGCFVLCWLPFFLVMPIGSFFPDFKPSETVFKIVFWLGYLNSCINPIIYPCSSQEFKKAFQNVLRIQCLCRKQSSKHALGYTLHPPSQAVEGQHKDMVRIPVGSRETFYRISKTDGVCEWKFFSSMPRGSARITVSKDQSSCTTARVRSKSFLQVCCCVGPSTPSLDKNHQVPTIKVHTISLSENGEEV

[3] = biological target: T3, Alpha-1B adrenergic receptor (Homo sapiens, UniProt P35368); assay: Displacement of [125I]-HEAT from human Alpha-1B adrenergic receptor; method in brief: as §1
T3 sequence (P35368 whole entry): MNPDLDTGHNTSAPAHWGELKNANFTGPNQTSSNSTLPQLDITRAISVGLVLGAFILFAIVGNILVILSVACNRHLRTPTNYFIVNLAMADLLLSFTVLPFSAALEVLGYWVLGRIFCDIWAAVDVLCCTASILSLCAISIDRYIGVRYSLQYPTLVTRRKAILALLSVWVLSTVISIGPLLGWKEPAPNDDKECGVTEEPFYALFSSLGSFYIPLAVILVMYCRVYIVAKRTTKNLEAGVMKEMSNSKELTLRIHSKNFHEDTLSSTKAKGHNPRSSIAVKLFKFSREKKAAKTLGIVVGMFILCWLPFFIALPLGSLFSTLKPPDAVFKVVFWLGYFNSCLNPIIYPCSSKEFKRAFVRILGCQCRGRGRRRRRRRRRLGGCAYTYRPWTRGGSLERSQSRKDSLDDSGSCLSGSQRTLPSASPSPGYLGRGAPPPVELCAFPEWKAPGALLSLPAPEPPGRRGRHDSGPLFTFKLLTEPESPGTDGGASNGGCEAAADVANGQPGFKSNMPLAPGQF

[4] = biological target: Adrenergic receptors; alpha-1 A & B (Homo sapiens) (UniProt P35348+P35368); assay: Relative binding affinity for alpha-1b and alpha-1a adrenergic receptors; assay type: protein assay
[5] = biological target: Alpha adrenergic receptor (1a and 1d) (Homo sapiens) (UniProt P35348+P25100); assay: Relative binding affinity for alpha-1d and Alpha-1A adrenergic receptors; assay type: protein assay

| Ki [1] [µM] | Ki [2] [µM] | Ki [3] [µM] | Ki ratio [4] | Ki ratio [5] | SMILES |
| --- | --- | --- | --- | --- | --- |
| > 5 | 3.47 | > 5 | > 1.4 | > 1.4 | CC(C)Oc1ccccc1N1CCN(Cc2nc(CN3CCCCCC3=O)co2)CC1 |
| 1.44 | 0.0084 | > 5 | > 595 | 174 | CC(C)Oc1ccccc1N1CCN(Cc2cc(CN3CCCCC3=O)no2)CC1 |
| 0.0395 | 0.0012 | 1.74 | 1450 | 33 | CC(C)Oc1ccccc1N1CCN(Cc2nc(CN3CCCCC3=O)cs2)CC1 |
| 3.06 | 1.5 | 3.72 | 2.5 | 2 | OCc1cc(CN2CCN(c3ccccc3Oc3ccccc3)CC2)on1 |
| 1.11 | 0.297 | > 5 | > 16.8 | 3.7 | CC(C)Oc1ccccc1N1CCN(Cc2nc(CN3C(=O)c4ccccc4C3=O)co2)CC1 |
| 0.0345 | 0.028 | > 5 | > 170 | 1.2 | O=C1CCCN1Cc1cc(CN2CCN(c3ccccc3Oc3ccccc3)CC2)on1 |
| 0.17 | 0.015 | 2.21 | 147 | 11.3 | O=C1CCCCN1Cc1cc(CN2CCN(c3ccccc3Oc3ccccc3)CC2)on1 |
| 0.285 | 0.086 | > 5 | > 58 | 3.3 | O=C1CCCCCN1Cc1cc(CN2CCN(c3ccccc3Oc3ccccc3)CC2)on1 |
| 0.105 | 0.0009 | 4.25 | 4520 | 112 | CC(C)Oc1ccccc1N1CCN(Cc2nc(CN3CCCC3=O)cs2)CC1 |
| 4.14 | 0.082 | > 5 | > 61 | 50 | CC(C)Oc1ccccc1N1CCN(Cc2nc(CN3C(=O)CC4(CCCC4)CC3=O)co2)CC1 |
| > 5 | 1.3 | > 5 | > 3.8 | > 3.8 | CC(C)Oc1ccccc1N1CCN(Cc2nc(CN3CCCC3=O)co2)CC1 |
| > 5 | 2.32 | > 5 | > 2.2 | > 2.2 | CC(C)Oc1ccccc1N1CCN(Cc2nc(CN3CCCCC3=O)co2)CC1 |
| 0.0655 | 0.0011 | 2.99 | 2720 | 60 | CC(C)Oc1ccccc1N1CCN(Cc2cc(CN3CCCC3=O)no2)CC1 |
